Activity calls are given as the source filed them. No cut-off for these calls is given here.
Key:
P388 [1] = experiment: Cytotoxicity against mouse P388 cells assessed as growth inhibition at 1x10'-3 M after 72 hrs by Coulter counting analysis relative to control; type: functional; details: P388, 72 h, read-out: GI
Procedure, shortened: (§1)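 P388 leukemia cells seeded at 1.1 × 10^4 cells/mL in Fischer's medium with 10% horse serum. Compound dissolved in 0.9% NaCl, with or without 3% Me2SO, at ten times final concentration, filter-sterilized, and added at one-tenth volume. Incubation at 37 °C under 5% CO2; cell numbers counted in triplicate by electronic particle counter after 72 h.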

P388 [2] = experiment: Cytotoxicity against mouse P388 cells assessed as growth inhibition at 1x10'-4 M after 72 hrs by Coulter counting analysis relative to control; type: functional; details: P388, 72 h, read-out: GI; procedure, shortened: as §1
P388 [3] = experiment: Cytotoxicity against mouse P388 cells assessed as growth inhibition at 1x10'-5 M after 72 hrs by Coulter counting analysis relative to control; type: functional; details: P388, 72 h, read-out: GI; procedure, shortened: as §1
P388 [4] = experiment: Displacement of L-[3H]-fucose from glycoprotein in mouse P388 cells at 10^-4 to 10^-3 M incubated for 2 hrs prior to radioligand addition measured after 30 mins by scintillation spectrometric analysis; type: cell-based
Procedure, shortened: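 P388 cells grown to midlog phase (4 × 10^5 cells/mL) in Fischer's medium plus 10% horse serum, then resuspended in fresh medium at 5 × 10^6 cells/mL. Preincubated 2 h at 37 °C with shaking with compound at 10^-4 or 10^-3 M. L-[3H]fucose and [14C]glucosamine (nonspecific control) then added for 30 min. Stopped with cold 10% TCA; pellets washed, lipid-extracted, hydrolyzed in 0.5 N NaOH at 85 °C; scintillation counting.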

P388 [5] = experiment: Cytotoxicity against mouse P388 cells assessed as growth inhibition at 2.5x10'-4 M after 72 hrs by Coulter counting analysis relative to control; type: functional; details: P388, 72 h, read-out: GI; procedure, shortened: as §1
P388 [6] = experiment: Cytotoxicity against mouse P388 cells assessed as growth inhibition at 5x10'-4 M after 72 hrs by Coulter counting analysis relative to control; type: functional; details: P388, 72 h, read-out: GI; procedure, shortened: as §1

| Structure (SMILES) | inhibition of growth at 1000 µM (P388 [1]) | inhibition of growth at 100 µM (P388 [2]) | inhibition of growth at 10 µM (P388 [3]) | inhibition (P388 [4]) | inhibition of growth at 250 µM (P388 [5]) | inhibition of growth at 500 µM (P388 [6]) |
| --- | --- | --- | --- | --- | --- | --- |
| COC[C@@H]1OC(O)[C@@H](O)[C@H](O)[C@@H]1O (stereo not given in full) | 73% | 16% | 12% | inactive | – | – |
| CC(=O)O[C@@H]1O[C@@H](C(F)F)[C@@H](OC(C)=O)[C@@H](OC(C)=O)[C@@H]1OC(C)=O | – | – | – | – | 89% | – |
| OC1O[C@@H](CF)[C@@H](O)[C@@H](O)[C@@H]1O (stereo not given in full) | 8% | 10% | 3% | inactive | – | – |
| CC(=O)NC[C@@H]1OC(O)[C@@H](O)[C@H](O)[C@@H]1O (stereo not given in full) | 16% | 9% | 15% | inactive | – | – |
| OC1O[C@@H](CBr)[C@@H](O)[C@@H](O)[C@@H]1O (stereo not given in full) | 97% | 33% | – | inactive | – | 87% |
| Cc1ccc(S(=O)(=O)OC[C@@H]2OC(O)[C@@H](O)[C@H](O)[C@@H]2O)cc1 (stereo not given in full) | 96% | 25% | 14% | inactive | – | 94% |
| OC1O[C@@H](COCc2ccccc2)[C@@H](O)[C@@H](O)[C@@H]1O (stereo not given in full) | 26% | 17% | – | inactive | – | 21% |
| CCOC[C@@H]1OC(O)[C@@H](O)[C@H](O)[C@@H]1O (stereo not given in full) | 23% | 25% | – | inactive | – | 31% |
| CS(=O)(=O)OC[C@@H]1OC(O)[C@@H](O)[C@H](O)[C@@H]1O (stereo not given in full) | 96% | 56% | – | inactive | – | 86% |
| O=S(=O)(OC[C@@H]1OC(O)[C@@H](O)[C@H](O)[C@@H]1O)c1ccccc1 (stereo not given in full) | 97% | 52% | – | inactive | – | 95% |
| CC[C@@H]1OC(O)[C@@H](O)[C@H](O)[C@@H]1O (stereo not given in full) | 2% | – | – | inactive | – | – |
| [N-]=[N+]=NC[C@@H]1OC(O)[C@@H](O)[C@H](O)[C@@H]1O (stereo not given in full) | 20% | 12% | 7% | inactive | – | – |
| OC1O[C@@H](CI)[C@@H](O)[C@@H](O)[C@@H]1O (stereo not given in full) | 91% | 44% | – | inactive | – | 71% |
| O=C(NC[C@@H]1OC(O)[C@@H](O)[C@H](O)[C@@H]1O)C(F)(F)F (stereo not given in full) | 36% | 14% | 7% | inactive | – | – |
| OC1O[C@@H](C(F)F)[C@@H](O)[C@@H](O)[C@@H]1O (stereo not given in full) | 0% | 0% | – | inactive | – | 0% |
| OC1O[C@@H](CCl)[C@@H](O)[C@@H](O)[C@@H]1O (stereo not given in full) | 15% | 10% | 10% | inactive | – | – |

Source: ChEMBL document CHEMBL3244048, “Synthesis and biological activity of potential antimetabolites of L-fucose” (1979)
